Tests used:
MCF7 [1] = test: Cytotoxicity against human MCF7 cells assessed as surviving fraction at 10 uM after 48 hrs by SRB assay relative to control; assay type: functional
Method in brief: (§1)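 MCF-7 cells (ATCC) grown in DMEM with 10% heat-inactivated fetal calf serum. Seeded at 10⁴ cells/well and left 24 h to attach. Compounds dissolved in DMSO and diluted with saline, then given to the monolayer for 48 h at 37 °C under 5% CO₂. Cells fixed, stained 30 min with 0.4% SRB in 1% acetic acid, washed four times with 1% acetic acid, and bound dye recovered in Tris-EDTA. Colour read on an ELISA reader.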

MCF7 [2] = test: Cytotoxicity against human MCF7 cells assessed as surviving fraction at 50 uM after 48 hrs by SRB assay relative to control; assay type: functional; method in brief: as §1
MCF7 [3] = test: Cytotoxicity against human MCF7 cells assessed as surviving fraction at 100 uM after 48 hrs by SRB assay relative to control; assay type: functional; method in brief: as §1
MCF7 [4] = test: Cytotoxicity against human MCF7 cells assessed as surviving fraction after 48 hrs by SRB assay; assay type: functional, cell-based; details: MCF7, 48 h; method in brief: as §1
MCF7 [5] = test: Cytotoxicity against human MCF7 cells assessed as surviving fraction at 25 uM after 48 hrs by SRB assay relative to control; assay type: functional; method in brief: as §1

With `O=C1Nc2ccc(Cl)cc2/C1=N/N=C/c1ccco1` the Ratio (MCF7 [1]) was 0.384, the Ratio (MCF7 [2]) was 0.259 and the Ratio (MCF7 [3]) was 0.231. The IC50 (MCF7 [4]) was 7.75 µM and the Ratio (MCF7 [5]) was 0.274.

With `Cc1ccc2c(c1)/C(=N/N=C/c1cccs1)C(=O)N2` the Ratio (MCF7 [1]) was 0.227, the Ratio (MCF7 [2]) was 0.099 and the Ratio (MCF7 [3]) was 0.137. For the same molecule, the IC50 (MCF7 [4]) was 6.75 µM and the Ratio (MCF7 [5]) was 0.132.

`O=C1Nc2ccc(Cl)cc2/C1=N/N=C/c1cccs1` was tested, and the Ratio (MCF7 [1]) was 0.619, the Ratio (MCF7 [2]) was 0.204 and the Ratio (MCF7 [3]) was 0.194. The IC50 (MCF7 [4]) was 15.3 µM and the Ratio (MCF7 [5]) was 0.31.

For `O=C1Nc2ccc(F)cc2/C1=N/N=C/c1cccs1`, the Ratio (MCF7 [1]) was 0.616, the Ratio (MCF7 [2]) was 0.331 and the Ratio (MCF7 [3]) was 0.308. For the same molecule, the IC50 (MCF7 [4]) was 25.8 µM and the Ratio (MCF7 [5]) was 0.505.

With `O=C1Nc2ccccc2/C1=N/N=C/c1ccc[nH]1` the Ratio (MCF7 [1]) was 0.465, the Ratio (MCF7 [2]) was 0.395 and the Ratio (MCF7 [3]) was 0.357. For the same molecule, the IC50 (MCF7 [4]) was 6.25 µM and the Ratio (MCF7 [5]) was 0.328.

`Cc1ccc2c(c1)/C(=N/N=C/c1ccc[nH]1)C(=O)N2` showed a Ratio (MCF7 [1]) of 0.473, a Ratio (MCF7 [2]) of 0.221 and a Ratio (MCF7 [3]) of 0.206. For the same molecule, the IC50 (MCF7 [4]) was 9.25 µM and the Ratio (MCF7 [5]) was 0.351.

In the case of `O=C1Nc2ccc(Cl)cc2/C1=N/N=C/c1ccc[nH]1`, the Ratio (MCF7 [1]) is reported as 0.51, the Ratio (MCF7 [2]) is reported as 0.238 and the Ratio (MCF7 [3]) is reported as 0.259. For the same molecule, the IC50 (MCF7 [4]) was 11.8 µM and the Ratio (MCF7 [5]) was 0.392.

With `O=C1Nc2ccc(F)cc2/C1=N/N=C/c1ccc[nH]1` the Ratio (MCF7 [1]) was 0.671, the Ratio (MCF7 [2]) was 0.456 and the Ratio (MCF7 [3]) was 0.528. It also gave an IC50 (MCF7 [4]) of 10.8 µM and a Ratio (MCF7 [5]) of 0.274.

Molecule `O=C1Nc2ccccc2/C1=N/N=C/c1ccco1` has a Ratio (MCF7 [1]) of 0.637, a Ratio (MCF7 [2]) of 0.158 and a Ratio (MCF7 [3]) of 0.333. The IC50 (MCF7 [4]) was 15.8 µM and the Ratio (MCF7 [5]) was 0.306.

`Cc1ccc2c(c1)/C(=N/N=C/c1ccco1)C(=O)N2` gave a Ratio (MCF7 [1]) of 0.436, a Ratio (MCF7 [2]) of 0.195 and a Ratio (MCF7 [3]) of 0.102. It also gave an IC50 (MCF7 [4]) of 8.75 µM and a Ratio (MCF7 [5]) of 0.213.

`O=C1Nc2ccc(F)cc2/C1=N/N=C/c1ccco1` was tested, and the Ratio (MCF7 [1]) was 0.667, the Ratio (MCF7 [2]) was 0.335 and the Ratio (MCF7 [3]) was 0.257. It also gave an IC50 (MCF7 [4]) of 20.3 µM and a Ratio (MCF7 [5]) of 0.429.

`O=C1Nc2ccccc2/C1=N/N=C/c1cccs1` gave a Ratio (MCF7 [1]) of 0.352, a Ratio (MCF7 [2]) of 0.522 and a Ratio (MCF7 [3]) of 0.546. The IC50 (MCF7 [4]) was 8.25 µM and the Ratio (MCF7 [5]) was 0.602.

With `COc1cccc2c1C(=O)c1c(O)c3c(c(O)c1C2=O)C[C@@](O)(C(=O)CO)C[C@@H]3O[C@H]1C[C@H](N)[C@H](O)[C@H](C)O1` [DOXORUBICIN] the Ratio (MCF7 [1]) was 0.257, the Ratio (MCF7 [2]) was 0.098 and the Ratio (MCF7 [3]) was 0.125. It also gave an IC50 (MCF7 [4]) of 6.1 µM and a Ratio (MCF7 [5]) of 0.158.
